The text below walks through data of ChEMBL document CHEMBL1157729, “Structure-activity relationship and mechanism of action studies of manzamine analogues for the control of neuroinflammation and cerebral infections” (J Med Chem, 2010).

Values after ≈ are worked out from the molar mass of the structure shown. Active and inactive are the calls of the source. The calls are words filed in the database; no cut-off is given here. A value given as a limit tells only on which side of the number the result lay.

In series [1] the test system is Plasmodium berghei. In words: Antiplasmodial activity against Plasmodium berghei NK65 infected in Swiss Webster mice (Mus musculus) assessed as suppression of parasitaemia at 10 mg/kg, intraperitoneally administered 1 day after infection for 3 days measured after 5 days post infection relative to control. It counts as functional. Conditions: route intraperitoneal.

Series [2] in a line: Antineuroinflammatory activity in LPS-stimulated rat neonatal microglia assessed as inhibition of PMA-induced TXB2 production preincubated 15 mins prior to PMA challenge measured after 70 mins. It is filed as functional, cell-based.
A short description of series [3]: Selectivity index, ratio of IC50 for african green monkey (Cercopithecus aethiops) Vero cells to IC50 for chloroquine-sensitive Plasmodium falciparum. It is filed as toxicity, cell-based.
Series [4] relates to Plasmodium berghei. As to the kind of experiment: Antiplasmodial activity against Plasmodium berghei NK65 infected in Swiss Webster mice (Mus musculus) at 10 mg/kg, intraperitoneally administered 1 day after infection for 3 days. As to conditions: route intraperitoneal. It counts as functional.
The subject of series [5] is Plasmodium berghei. As to the kind of experiment: Antiplasmodial activity against Plasmodium berghei NK65 infected in Swiss Webster mice (Mus musculus) assessed as survivability at 10 mg/kg, intraperitoneally administered 1 day after infection for 3 days measured after 28 days post infection. It counts as functional, organism-based. Set-up: dose 10 mg/kg.
Series [6] can be described thus: Selectivity index, ratio of IC50 for african green monkey (Cercopithecus aethiops) Vero cells to IC50 for chloroquine-resistant Plasmodium falciparum W2. It counts as toxicity, cell-based.
Series [7] has as its system Mycobacterium tuberculosis. As to the kind of experiment: Antimycobacterial activity against Mycobacterium tuberculosis. It is filed as functional.
In series [8] the test system is Plasmodium berghei. As to the kind of experiment: Antiplasmodial activity against Plasmodium berghei NK65 infected in Swiss Webster mice (Mus musculus) assessed as parasitaemia cure at 10 mg/kg, intraperitoneally administered 1 day after infection measured after 28 days post infection. It is filed as functional.
Series [9] in a line: Antineuroinflammatory activity in LPS-stimulated rat neonatal microglia assessed as drug level causing 50% PMA-induced LDH release preincubated 15 mins prior to PMA challenge measured after 70 mins. It counts as functional. An outline of the steps:
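Neonatal rat microglia (2 × 10^5/well) primed with E. coli LPS 0.3 ng/mL for 17 h at 35.9 °C, washed with HBSS, given compound (0.01–10 μM) or DMSO 15 min, then PMA 1 μM; LDH read spectrophotometrically after 70 min; LDH50 relative to Triton X-100 (0.1%) release; duplicates.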
Background: Release of lactate dehydrogenase indicates damage to the cell membrane.

Series [10] deals with Plasmodium berghei. In words: Toxicity in Plasmodium berghei NK65 infected Swiss Webster mice (Mus musculus) assessed as weight loss at 10 mg/kg, intraperitoneally administered 1 day after infection measured after 28 days post infection. It counts as organism-based. Set-up: dose 10 mg/kg, route intraperitoneal. Conditions: in vivo, ip, 672 h.
For series [11], the system named is Plasmodium berghei. In words: Antiplasmodial activity against Plasmodium berghei NK65 infected in Swiss Webster mice (Mus musculus) assessed as suppression of parasitaemia at 10 mg/kg, intraperitoneally administered 1 day after infection for 3 days measured after 7 days post infection relative to control. It counts as functional. As to conditions: route intraperitoneal.

A short description of series [12]: Antineuroinflammatory activity in LPS-stimulated rat neonatal microglia assessed as inhibition of PMA-induced superoxide anion production preincubated 15 mins prior to PMA challenge measured after 70 mins. It is filed as functional, cell-based.
Series [13] addresses T1, Tubulin (Sus scrofa) (UniProt P02554+P02550). In words: Inhibition of pig brain tubulin polymerization after 30 to 60 mins in presence of GTP and glutamate by turbidimetry.
The target in series [14] is T1, Tubulin (Sus scrofa). In words: Inhibition of pig brain tubulin polymerization up to 30 mins by turbidimetry.
Series [15] deals with Mycobacterium tuberculosis. In words: Antimycobacterial activity against Mycobacterium tuberculosis H37Rv. It is filed as functional, organism-based.
Series [16] relates to Vero. As to the kind of experiment: Cytotoxicity against african green monkey Vero cells after 48 hrs by neutral red assay. It is filed as cell-based. Conditions: chlorocebus sabaeus. The gist of the method: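 Vero cells seeded at 25,000/well and grown 24 h, then exposed to serially diluted samples for 48 h. Viable cells measured by neutral red assay, with doxorubicin as positive control. IC50 taken from dose-response curves.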

Series [17] concerns Mycobacterium intracellulare. As to the kind of experiment: Antimycobacterial activity against Mycobacterium intracellular ATCC 23068. It is filed as functional, organism-based. An outline of the steps: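 Modified Franzblau method; samples serially diluted in 20% DMSO/saline, tested in duplicate; inoculum set by OD630; fluorescence read at 544ex/590em before and after incubation; ciprofloxacin drug control.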

The test system of series [18] is HeLa. As to the kind of experiment: Cell cycle arrest in human HeLa cells assessed as decrease in G2/M phase accumulation at 20 uM after 24 hrs by FACS analysis. Set-up: scale not given: the % may be the effect or the level left. It counts as functional. (Flow cytometry measures light scatter and fluorescence of single cells or particles in a stream.)
Series [19] concerns HeLa. As to the kind of experiment: Cell cycle arrest in human HeLa cells assessed as increase in G0/G1 phase accumulation at 10 uM after 24 hrs by FACS analysis. It is filed as functional.
Series [20] concerns HeLa. As to the kind of experiment: Cytotoxicity against human HeLa cells after 48 hrs by trypan blue exclusion assay. It counts as functional.
Series [21] concerns Plasmodium falciparum. In words: Antiplasmodial activity against chloroquine-resistant Plasmodium falciparum W2 after 72 hrs by LDH assay. It is filed as functional, organism-based. Conditions: Plasmodium falciparum, W2, 72 h; read-out: IC50.
The test system of series [22] is HeLa. In words: Cell cycle arrest in human HeLa cells assessed as increase in S phase accumulation at 10 uM after 24 hrs by FACS analysis. It is filed as functional.
For series [23], the system named is HeLa. In words: Cell cycle arrest in human HeLa cells assessed as increase in S phase accumulation at 20 uM after 24 hrs by FACS analysis. It counts as functional.
A further series has as its system Candida albicans. In words: Antifungal activity against Candida albicans ATCC 90028. It counts as functional, organism-based. An outline of the steps:
(§1)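 Broth microdilution per modified CLSI method; samples serially diluted in 20% DMSO/saline, tested in duplicate; inocula set by OD630 of suspensions in incubation broth; growth read at 630 nm before and after incubation; amphotericin B drug control.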

Series [24] concerns HeLa. In words: Cell cycle arrest in human HeLa cells assessed as decrease in G2/M phase accumulation at 10 uM after 24 hrs by FACS analysis. It is filed as functional. Set-up: scale not given: the % may be the effect or the level left.
Series [25] has as its system HeLa. In words: Cell cycle arrest in human HeLa cells assessed as increase in G0/G1 phase accumulation at 3 uM after 24 hrs by FACS analysis. It counts as functional.
The subject of series [26] is HeLa. As to the kind of experiment: Cell cycle arrest in human HeLa cells assessed as increase in S phase accumulation at 3 uM after 24 hrs by FACS analysis. It counts as functional.
Series [27] deals with HeLa. In words: Cell cycle arrest in human HeLa cells assessed as increase in G0/G1 phase accumulation at 5 uM after 24 hrs by FACS analysis. It counts as functional.
Series [28] deals with HeLa. As to the kind of experiment: Cell cycle arrest in human HeLa cells assessed as decrease in G2/M phase accumulation at 3 uM after 24 hrs by FACS analysis. It counts as functional. Set-up: scale not given: the % may be the effect or the level left.
Series [29] relates to HeLa. In words: Cell cycle arrest in human HeLa cells assessed as decrease in G2/M phase accumulation at 5 uM after 24 hrs by FACS analysis. It is filed as functional. Set-up: scale not given: the % may be the effect or the level left.
The subject of series [30] is Plasmodium falciparum. In words: Antiplasmodial activity against chloroquine-sensitive Plasmodium falciparum D6 after 72 hrs by LDH assay. It counts as functional, organism-based. Conditions: Plasmodium falciparum, D6, 72 h; read-out: IC50.
For the next series, the system named is Cryptococcus neoformans. In words: Antifungal activity against Cryptococcus neoformans ATCC 90113. It is filed as functional, organism-based. The gist of the method:
as §1

Series [31] relates to HeLa. As to the kind of experiment: Cell cycle arrest in human HeLa cells assessed as increase in G0/G1 phase accumulation at 20 uM after 24 hrs by FACS analysis. It is filed as functional.
Series [32] relates to HeLa. In words: Cell cycle arrest in human HeLa cells assessed as increase in S phase accumulation at 5 uM after 24 hrs by FACS analysis. It counts as functional.
Series [33] is described as follows: Cytotoxicity against LPS-stimulated rat neonatal microglia assessed as LDH release. An outline of the steps: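 Rat neonatal microglia (2×10^5/well) primed with E. coli LPS (0.3 ng/mL) for 17 h at 35.9 °C. Washed into HBSS, given compound (0.01-10 μM) or DMSO for 15 min, then PMA (1 μM) for 70 min, in duplicate. LDH release read spectrophotometrically. LDH50 is the concentration giving 50% of the LDH release seen with 0.1% Triton X-100.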

For series [34], the system named is Vero. In words: Cytotoxicity against african green monkey Vero cells up to 4.6 ug/mL after 48 hrs by neutral red assay. It counts as cell-based. As to conditions: chlorocebus sabaeus. The gist of the method: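 Vero cells were seeded at 25,000 cells/well and incubated for 24 h, then exposed to serially diluted samples for 48 h. Viable cells were counted by Neutral Red assay, with doxorubicin as positive control. IC50 was taken from dose-response curves.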

T1 sequence (P02550 whole entry, looked up): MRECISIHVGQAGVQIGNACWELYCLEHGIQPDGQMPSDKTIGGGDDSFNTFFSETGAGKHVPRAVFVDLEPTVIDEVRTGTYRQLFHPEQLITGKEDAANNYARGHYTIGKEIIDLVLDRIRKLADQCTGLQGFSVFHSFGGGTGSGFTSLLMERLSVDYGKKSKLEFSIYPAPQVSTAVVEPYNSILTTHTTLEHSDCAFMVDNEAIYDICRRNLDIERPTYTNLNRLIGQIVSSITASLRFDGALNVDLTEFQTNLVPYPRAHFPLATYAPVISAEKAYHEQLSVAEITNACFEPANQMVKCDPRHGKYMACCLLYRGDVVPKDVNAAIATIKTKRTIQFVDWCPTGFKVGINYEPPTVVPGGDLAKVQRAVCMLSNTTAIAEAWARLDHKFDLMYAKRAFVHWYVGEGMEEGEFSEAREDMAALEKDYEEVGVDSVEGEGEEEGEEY
T1 sequence (P02554 whole entry, looked up): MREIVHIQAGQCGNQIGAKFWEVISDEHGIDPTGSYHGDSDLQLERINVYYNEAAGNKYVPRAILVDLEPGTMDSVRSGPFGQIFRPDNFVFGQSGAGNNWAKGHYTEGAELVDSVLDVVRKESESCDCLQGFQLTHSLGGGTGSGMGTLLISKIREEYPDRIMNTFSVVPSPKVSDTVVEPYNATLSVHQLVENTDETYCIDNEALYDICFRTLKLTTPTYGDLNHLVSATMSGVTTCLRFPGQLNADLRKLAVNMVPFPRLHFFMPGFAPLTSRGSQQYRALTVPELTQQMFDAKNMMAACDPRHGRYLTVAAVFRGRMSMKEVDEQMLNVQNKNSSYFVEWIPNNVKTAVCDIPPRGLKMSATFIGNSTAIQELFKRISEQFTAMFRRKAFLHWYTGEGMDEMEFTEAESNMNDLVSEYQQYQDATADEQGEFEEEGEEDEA

For orientation: IC50 means the midpoint of a concentration-inhibition curve. One may read the MIC as the lowest concentration found to suppress growth. For `Oc1cccc2c1[nH]c1c(C3=C[C@@]4(O)CC/C=C\CCCCN5CC[C@@H]3[C@]3(CC6/C=C\CCCCN6[C@H]34)C5)nccc12` (stereo not given in full), the Activity in the series with Plasmodium berghei [1] is 100%; with Plasmodium berghei [8] (route intraperitoneal), 80%; in [9], above 10 µM; in the series with Plasmodium berghei [10] it was “Toxic”; in the series with Plasmodium berghei [11], 100%. The IC50 in series [2] was 0.5 µM; in series [12], above 10 µM. Also, the “Ratio IC50” value stood at 180 in [3] and 140 in [6] (vero). Also, the MST in the series with Plasmodium berghei [4] was above 28 days. In addition, the outcome in the series on Plasmodium berghei [5] was Active. Moreover, the selectivity ratio in [6] (Vero cells, read-out: Ratio IC50) came out at 25. The same molecule registered an MIC in [7] of 0.91 µg/mL (≈ 1.61 µM).

Take `O[C@]12C=C(c3nccc4c3[nH]c3ccccc34)[C@@H]3CCN(CCCC/C=C\CC1)C[C@@]31C[C@@H]3/C=C\CCCCN3[C@H]12`: the inhibition result at Tubulin (Sus scrofa) [13], in the series on Plasmodium berghei [5], in the series on Plasmodium berghei [8] and on Tubulin (Sus scrofa) [14] was “inactive” each time.

On to `CC(C)Cn1c2ccccc2c2ccnc(C3=C[C@@]4(O)CC/C=C\CCCCN5CC[C@@H]3[C@]3(C[C@@H]6/C=C\CCCCN6[C@H]34)C5)c21` [9-N-ISOBUTYLMANZAMINE A], for which, in series [15], inhibition of growth (MIC) required 4.6 µg/mL (≈ 7.6 µM). For the same molecule, the IC50 is above 10 µM in series [2]; 0.4 µg/mL (≈ 0.661 µM) in the series with Vero [16]; 1 µg/mL (≈ 1.65 µM) in series [17]; 0.078 µg/mL (≈ 0.129 µM) in the series with Plasmodium falciparum [21]; 10 µg/mL (≈ 16.5 µM) in the series on Candida albicans; 5.7 µM in [12]. The IC50 amounted to 0.039 µg/mL (≈ 0.0645 µM) in the series with Plasmodium falciparum [30] and 3 µg/mL (≈ 4.96 µM) in the series with Cryptococcus neoformans. Besides, the Activity in the series with HeLa [18] is 17.4%; in the series with HeLa [19], 51.1%; in the series on HeLa [20] it was above 30 µg/mL; in the series on HeLa [22], 19.5%; in the series with HeLa [23] it was 19.1%; in series [9], above 10 µM. Also, the Activity was found to be 17% in the series with HeLa [24]; 54.2% in the series on HeLa [25]; 16.6% in the series with HeLa [26]; 54.9% in the series on HeLa [27]; 19.2% in the series with HeLa [28]; 17.8% in the series on HeLa [29]. For the same molecule, the Activity with HeLa [31] is given as 52.3%; in the series on HeLa [32], 16.4%.

For the molecule `O[C@]12C=C(C3NCCc4c3[nH]c3ccccc43)[C@@H]3CCN(CCCC/C=C\CC1)C[C@@]31C[C@@H]3/C=C\CCCCN3[C@H]12` (stereo not given in full) [MANZAMINE D], the 50% inhibitory concentration (IC50) in series [2] was found to be 2.1 µM; in series [17], 0.1 µg/mL (≈ 0.181 µM); in the series on Plasmodium falciparum [21] it was 0.088 µg/mL (≈ 0.159 µM); in the series on Candida albicans, 15 µg/mL (≈ 27.1 µM); in series [12], 2.45 µM; in the series with Plasmodium falciparum [30], 0.09 µg/mL (≈ 0.163 µM). For the same molecule, the IC50 in the series on Cryptococcus neoformans is 0.8 µg/mL (≈ 1.45 µM). Also, the Activity in series [9] was 1 µM; in series [33] it was “Toxic”; in the series with Vero [34], “Non-toxic”.
